Consider 38 compounds from ChEMBL document CHEMBL2034978, “Synthesis and evaluation of curcumin-related compounds for anticancer activity” (Eur J Med Chem, 2012).

For orientation: IC50 means the midpoint of a concentration-inhibition curve. Read a high IC50 as weaker potency.

Assay [1] deals with PC-3. Briefly: Cytotoxicity against human PC3 cells after 72 hrs by MTT assay. Format: functional, cell-based. The conditions noted are these: PC-3, 72 h. A digest of the protocol:
(§1)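 Seeded at 0.2 × 10⁵ cells/ml, grown 24 h, then exposed 72 h to a range of concentrations (upper limit 30). MTT read-out: formazan dissolved in DMSO, absorbance at 540 nm, growth expressed as percent of DMSO-treated cells.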
On the technique in general: Tetrazolium dyes change colour on reduction, which living cells bring about.

Assay [2] relates to PANC-1. The experiment in a line: Cytotoxicity against human PANC1 cells after 72 hrs by MTT assay. Format: functional, cell-based. The conditions noted are these: PANC-1, 72 h. In a few lines: as §1
Assay [3] concerns HT-29. Briefly: Cytotoxicity against human HT-29 cells after 72 hrs by MTT assay. Format: functional, cell-based. The conditions noted are these: HT-29, 72 h. A digest of the protocol:
as §1

Assay [4] has as its system PC-3. Briefly: Ratio of curcumin IC50 to compound IC50 for human PC3 cells. The class given is functional. A digest of the protocol: (§2)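 Curcumin served as positive control in each incubation, with its growth-inhibition data averaged across experiments.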
For assay [5], the system named is PANC-1. Briefly: Ratio of curcumin IC50 to compound IC50 for human PANC1 cells. Format: functional. A digest of the protocol: as §2
Assay [6] concerns HT-29. The experiment in a line: Ratio of curcumin IC50 to compound IC50 for human HT-29 cells. Format: functional. A digest of the protocol:
as §2

Assay [7] deals with PC-3. Briefly: Induction of apoptosis in human PC3 cells at <1 uM after 96 hrs by morphology analysis. The class given is functional, cell-based.
The test system of assay [8] is PC-3. Briefly: Inhibition of Akt phosphorylation in human PC3 cells at 0.5 uM after 24 hrs by Western blotting relative to beta-actin. The class given is cell-based. A digest of the protocol:
(§3)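 PC-3 cells were seeded at 1 × 10⁵ cells/ml in 100 mm dishes, grown 24 h, then treated 24 h. Cells were lysed in Tris-HCl pH 7.4 buffer containing NaF, pyrophosphate, orthovanadate and Triton X-100, and lysates cleared at 12,000×g. Blots on PVDF were probed with anti-phospho-Akt or anti-phospho-Erk1/2, detected by ECL, quantified by optical density and normalized to β-actin.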
(In general: A western blot detects proteins with antibodies after separation by electrophoresis.)

Assay [9] has as its target Mitogen-activated protein kinase; ERK1/ERK2 (Homo sapiens) (UniProt P27361+P28482). The experiment in a line: Inhibition of ERK1/2 phosphorylation in human PC3 cells at 0.5 uM after 24 hrs by Western blotting relative to beta-actin. Format: cell-based. The conditions noted are these: PC-3. A digest of the protocol: as §3

Each structure is given as a SMILES string. Calls of active or inactive are those of the source. The rule behind the calls is not given here. Where only a bound is given, the exact number is not on record here.

Mitogen-activated protein kinase; ERK1/ERK2 (Homo sapiens), sequence (P27361 whole entry, looked up): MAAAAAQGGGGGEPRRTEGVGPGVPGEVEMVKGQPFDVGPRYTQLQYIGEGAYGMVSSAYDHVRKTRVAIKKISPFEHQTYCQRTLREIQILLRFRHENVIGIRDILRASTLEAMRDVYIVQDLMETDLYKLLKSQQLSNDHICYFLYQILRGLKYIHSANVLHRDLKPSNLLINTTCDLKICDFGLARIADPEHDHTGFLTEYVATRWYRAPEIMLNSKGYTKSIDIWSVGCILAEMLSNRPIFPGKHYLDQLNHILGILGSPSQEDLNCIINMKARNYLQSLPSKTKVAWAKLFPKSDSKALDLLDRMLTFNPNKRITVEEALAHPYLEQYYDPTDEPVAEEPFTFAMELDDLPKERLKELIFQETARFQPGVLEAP
Mitogen-activated protein kinase; ERK1/ERK2 (Homo sapiens), sequence (P28482 whole entry, looked up): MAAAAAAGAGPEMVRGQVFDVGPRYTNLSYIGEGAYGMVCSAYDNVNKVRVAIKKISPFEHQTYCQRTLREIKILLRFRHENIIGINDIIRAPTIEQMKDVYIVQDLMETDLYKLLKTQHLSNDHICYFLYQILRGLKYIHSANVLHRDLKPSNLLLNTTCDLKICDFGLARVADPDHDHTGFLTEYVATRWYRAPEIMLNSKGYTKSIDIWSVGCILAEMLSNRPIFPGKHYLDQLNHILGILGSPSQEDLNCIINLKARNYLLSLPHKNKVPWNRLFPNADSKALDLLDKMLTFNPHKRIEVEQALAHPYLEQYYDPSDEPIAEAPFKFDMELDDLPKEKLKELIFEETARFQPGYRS

In the case of `O=C(/C=C/c1ccc(O)c(O)c1)/C=C/c1ccc(O)c(O)c1`, the results for the IC50 in the assay with PC-3 [1], in the assay on PANC-1 [2] and with HT-29 [3] were 8.99 µM, 13.4 µM and 9.02 µM, respectively.
The corresponding values for `O=C1/C(=C/c2ccc(Cl)cc2)CNC/C1=C\c1ccc(Cl)cc1` are 3.63 µM, 3.73 µM and 6.33 µM.
For `COc1cc(/C=C/C(=O)/C=C/c2ccc(O)c(OC)c2)ccc1O`, in that order: 4.2 µM, 4.62 µM and 2.94 µM.
For the compound `O=C1/C(=C/c2ccc(O)cc2)COC/C1=C\c1ccc(O)cc1`, the values for the IC50 in the assay with PC-3 [1], with PANC-1 [2] and in the assay with HT-29 [3] were 7.28 µM, 11.1 µM and 3.86 µM, respectively.
Regarding `COc1cc(/C=C2\CCC/C(=C\c3cc(OC)c(OC)c(OC)c3)C2=O)cc(OC)c1OC`, the IC50 in the assay on PC-3 [1] stood at 6.17 µM; in the assay on PANC-1 [2], 9.66 µM; with HT-29 [3] it was 4.23 µM.
Turning to `COc1cc(C=C2CSCC(=Cc3cc(OC)c(OC)c(OC)c3)C2=O)cc(OC)c1OC`, the concentration for half-maximal inhibition (IC50) with PC-3 [1] amounted to 0.28 µM; in the assay with PANC-1 [2] it was 0.7 µM; with HT-29 [3], 0.26 µM. The “Ratio IC50” value with PC-3 [4] is 69; in the assay on PANC-1 [5], 34; in the assay on HT-29 [6], 72. Further, the result in the assay on PC-3 [7] was Active. The inhibition result in the assay with PC-3 [8] is “inactive”. For the same compound, the inhibition result in assay [9] was “Active”.
For the compound `O=C1/C(=C/c2cccnc2)CC/C1=C\c1cccnc1`, the results for the IC50 in the assay with PC-3 [1], in the assay on PANC-1 [2] and in the assay on HT-29 [3] were 6.97 µM, 6.22 µM and 5.54 µM, respectively.
The corresponding values for `COc1cc(/C=C2\CC/C(=C\c3cc(OC)c(O)c(OC)c3)C2=O)cc(OC)c1O` are 9.98 µM, 9.63 µM and 7.8 µM.
The corresponding values for `COc1ccc(C=C2CSCC(=Cc3ccc(OC)c(OC)c3OC)C2=O)c(OC)c1OC` are 3.78 µM, 4.71 µM and 2.89 µM.
The corresponding values for `COc1ccc(/C=C/C(=O)/C=C/c2ccc(OC)cc2)cc1` are 11.2 µM, 14 µM and 11.3 µM.
For the compound `O=C1/C(=C/c2cccnc2)CCC/C1=C\c1cccnc1`, the IC50 with PC-3 [1] worked out at 2.16 µM; with PANC-1 [2] it was 2.5 µM; in the assay on HT-29 [3], 1.99 µM.
The corresponding values for `COc1ccc(/C=C2\CC/C(=C\c3ccc(OC)c(OC)c3OC)C2=O)c(OC)c1OC` are 18.7 µM, 22.7 µM and 19.8 µM.
For `COc1ccc(/C=C/C(=O)/C=C/c2ccc(OC)c(OC)c2OC)c(OC)c1OC`, in that order: 5.93 µM, 9.22 µM and 5.09 µM.
On to `O=C1/C(=C/c2ccc(F)cc2)CCC/C1=C\c1ccc(F)cc1`, for which the half-inhibitory concentration (IC50) turned out to be 11.9 µM in the assay on PC-3 [1], 10.4 µM in the assay on PANC-1 [2] and 7.56 µM in the assay on HT-29 [3].
`O=C1/C(=C/c2ccncc2)COC/C1=C\c1ccncc1`: the IC50 in the assay with PC-3 [1] was determined as 1.83 µM; in the assay with PANC-1 [2], 2.96 µM; in the assay on HT-29 [3], 4.17 µM.
The corresponding values for `COc1ccc(/C=C2\COC/C(=C\c3ccc(OC)cc3)C2=O)cc1` are 6.12 µM, 7.63 µM and 6.05 µM.
For `COc1cc(C=C2CSCC(=Cc3cc(OC)c(O)c(OC)c3)C2=O)cc(OC)c1O`, in that order: 1.13 µM, 2.2 µM and 1.73 µM.
For `O=C1/C(=C/c2ccsc2)CC/C1=C\c1ccsc1`, in that order: 23 µM, 27.9 µM and 19.7 µM.
Consider `O=C1/C(=C/c2ccc(F)cc2)CNC/C1=C\c1ccc(F)cc1`, for which the values for the concentration for half-maximal inhibition (IC50) in the assay on PC-3 [1], in the assay with PANC-1 [2] and in the assay with HT-29 [3] were 2.87 µM, 3.15 µM and 3.26 µM, respectively.
On to `O=C(/C=C/c1ccc(Br)cc1)/C=C/c1ccc(Br)cc1`, for which the IC50 with PC-3 [1] was determined as 23.1 µM; in the assay with PANC-1 [2], 20.8 µM; in the assay on HT-29 [3], 14 µM.
For the compound `COc1ccc(/C=C2\CC/C(=C\c3ccc(OC)c(OC)c3)C2=O)cc1OC`, the IC50 with PC-3 [1] was 9.3 µM; with PANC-1 [2], 13.7 µM; in the assay with HT-29 [3] it was 13.5 µM.
Consider `COc1cc(/C=C2\COC/C(=C\c3cc(OC)c(OC)c(OC)c3)C2=O)cc(OC)c1OC`, for which the values for the 50% inhibitory concentration (IC50) with PC-3 [1], in the assay on PANC-1 [2] and with HT-29 [3] were 0.27 µM, 0.52 µM and 0.16 µM, respectively. The “Ratio IC50” value in the assay with PC-3 [4] is listed as 72; in the assay with PANC-1 [5] it was 46; in the assay on HT-29 [6], 117. Further, in the assay on PC-3 [7], the outcome was Active. Moreover, the inhibition result (in the assay on PC-3 [8]; in assay [9]) was “Active” in each case.
For `COc1cc(/C=C/C(=O)CC(=O)/C=C/c2ccc(O)c(OC)c2)ccc1O` [CURCUMIN], the IC50 in the assay on PC-3 [1] is 19.4 µM; with PANC-1 [2], 23.7 µM; with HT-29 [3] it was 18.7 µM. In the assay on PC-3 [7], the outcome was inactive. Also, the inhibition result (in the assay on PC-3 [8]; in assay [9]) was “inactive” in each case.
As for `O=C1/C(=C/c2ccsc2)CSC/C1=C\c1ccsc1`, the IC50 in the assay on PC-3 [1] came out at 4.13 µM; in the assay with PANC-1 [2], 7.49 µM; with HT-29 [3] it was 6.75 µM.
The corresponding values for `O=C1/C(=C/c2ccccn2)CC/C1=C\c1ccccn1` are 2.94 µM, 5.19 µM and 5.36 µM.
The corresponding values for `COc1cc(/C=C2\COC/C(=C\c3cc(OC)c(O)c(OC)c3)C2=O)cc(OC)c1O` are 0.91 µM, 1.72 µM and 1.44 µM.
For `O=C1/C(=C/c2ccsc2)CCC/C1=C\c1ccsc1`, in that order: 14.6 µM, 17.4 µM and 17.3 µM.
`O=C1/C(=C/c2cccnc2)CSC/C1=C\c1cccnc1`: the IC50 with PC-3 [1] stood at 0.96 µM; with PANC-1 [2] it was 0.51 µM; with HT-29 [3], 0.79 µM. The “Ratio IC50” value in the assay on PC-3 [4] is 21; in the assay with PANC-1 [5], 45; with HT-29 [6], 27. In the assay with PC-3 [7], the outcome was Active. The inhibition result in the assay with PC-3 [8] was “inactive”. Further, the inhibition entry in assay [9] is “Active”.
In the case of `COc1ccc(/C=C2\CC/C(=C\c3ccc(OC)cc3)C2=O)cc1`, the figures for the IC50 with PC-3 [1], with PANC-1 [2] and with HT-29 [3] were 25.8 µM, over 30 µM and 23 µM, respectively.
Regarding `COc1cc(/C=C2\CCC/C(=C\c3ccc(O)c(OC)c3)C2=O)ccc1O` [CYCLOVALONE], the figures for the IC50 in the assay with PC-3 [1], in the assay on PANC-1 [2] and in the assay on HT-29 [3] were 5.89 µM, 4.43 µM and 3.73 µM, respectively.
The corresponding values for `O=C1/C(=C/c2ccc(O)cc2)CC/C1=C\c1ccc(O)cc1` are 22.9 µM, over 30 µM and 21.4 µM.
For `COc1ccc(C=C2CSCC(=Cc3ccc(OC)cc3)C2=O)cc1`, the figures for the IC50 in the assay with PC-3 [1], with PANC-1 [2] and with HT-29 [3] were 8.46 µM, 10.9 µM and 7.93 µM, respectively.
On to `O=C1/C(=C/c2ccccn2)CSC/C1=C\c1ccccn1`, for which the IC50 in the assay on PC-3 [1] was determined as 0.52 µM; in the assay on PANC-1 [2], 0.7 µM; in the assay on HT-29 [3] it was 0.76 µM. Besides, the “Ratio IC50” value in the assay on PC-3 [4], in the assay on PANC-1 [5] and with HT-29 [6] was 21 each time. Besides, the outcome in the assay with PC-3 [7] was Active. Besides, the inhibition result in the assay on PC-3 [8] was “inactive”. For the same compound, the inhibition entry in assay [9] was “Active”.
`O=C1/C(=C/c2ccc(Br)cc2)CCC/C1=C\c1ccc(Br)cc1`: the IC50 with PC-3 [1] was found to be 13.6 µM; in the assay on PANC-1 [2], 12.2 µM; with HT-29 [3], 9.19 µM.
The corresponding values for `O=C1/C(=C/c2cccnc2)COC/C1=C\c1cccnc1` are 2.21 µM, 0.98 µM and 1.81 µM.
For `O=C1/C(=C/c2ccc(Br)cc2)CNC/C1=C\c1ccc(Br)cc1`, in that order: 1.95 µM, 2.06 µM and 4.13 µM.
For `O=C1/C(=C/c2ccsc2)COC/C1=C\c1ccsc1`, in that order: 6.59 µM, 10.8 µM and 8.94 µM.
Consider `O=C1/C(=C/c2ccncc2)CCC/C1=C\c1ccncc1`, for which the IC50 amounted to 2.12 µM with PC-3 [1], 2.18 µM in the assay with PANC-1 [2] and 2.35 µM in the assay with HT-29 [3].
